Laboratory results taken from publication PMC5935105 (Analytical biochemistry, 2018).

Legend:
[1] = target: SOS-catalyzed nucleotide exchange on RAS (SOScat, K-RAS G12D) (Homo sapiens, UniProt Q07889); assay: SOS-catalyzed nucleotide exchange assay using BODIPY-GDP-loaded RAS; type: biochemical; conditions: average of the two values of Table 1; 100 μM compound; normalized to API
In short: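 SOScat (residues 564–1049) with BODIPY-GDP-loaded RAS in 25 mM Tris pH 7.5, 50 mM NaCl, 1 mM MgCl2. Compound added at 10 s and unlabeled GTP at 120 s; fluorescence loss followed for 30 min. Rates come from single-exponential decay fits, normalized between SOS-catalyzed exchange without compound (0) and the maximal rate from the control compound on each plate (100).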

[2] = tested on: RAS-GTP levels in HeLa cells; assay: RAS-GTP levels in HeLa cells; type: cell-based; conditions: 30 minutes, up to 200 μM compound
[3] = tested on: phospho ERK1/2 T202/Y204 levels in HeLa cells; assay: phospho ERK1/2 T202/Y204 levels in HeLa cells; type: cell-based; conditions: 30 minutes; for phospho ERK levels at higher concentrations: higher concentrations (up to 200 μM); for phospho ERK levels at lower concentrations: lower concentrations of compound

| Average Relative Rate of Nucleotide Exchange at 100 μM [1] [%] | SMILES | RAS-GTP levels relative to DMSO control [2] | phospho ERK levels at higher concentrations [3] | phospho ERK levels at lower concentrations [3] |
| --- | --- | --- | --- | --- |
| 50.9 | CCCN1CCC(NCCC(c2ccccc2)c2ccccc2)CC1 [Compound 4, N-(3,3-diphenylpropyl)-1-propylpiperidin-4-amine] | did not cause an increase in RAS-GTP levels |  |  |
| 100 | N[C@@H](Cc1c[nH]c2ccccc12)C(=O)NC1CCN(Cc2c[nH]c3ccc(Cl)cc23)CC1 [API, (S)-2-amino-N-(1-((5-chloro-1H-indol-3-yl)methyl)piperidin-4-yl)-3-(1H-indol-3-yl)propanamide, reference compound] | increase in RAS-GTP levels was observed | inhibition of phospho ERK levels was observed | induction of phospho ERK levels |
| 69.1 | c1ccc(C(CCNC2CCNCC2)c2ccccc2)cc1 [Compound 4a, N-(3,3-diphenylpropyl)piperidin-4-amine] | increase in RAS-GTP levels was observed | inhibition of phospho ERK levels was observed | induction of phospho ERK levels |
